ChEMBL document CHEMBL1122504, “Heterocyclic Quinones. 4. A new highly cytotoxic drug: 6,7-bis(1-aziridinyl)-5,8-quinazolinedione” (1983)
Several values for one entry are separate records, joined by “and”; a condition that tells them apart may be missing. Equal entries are not always repeated.

Assays:
P388 [1] = assay: Number of survivors of P388 lymphocytic leukemia cell line on day 5/ number of treated mice at a dose of 1 i.v. injection of 15 mg/kg on Q01Dx01 treatment schedule; 5/10; type: functional, Mus musculus; details: route intravenous
P388 [2] = assay: Median survival time of P388 lymphocytic leukemia cell line after a dose of 5 mg/kg administered intraperitoneally on Q01Dx05 treatment schedule; type: functional, Mus musculus; details: route intraperitoneal
Summary of the method: (§1)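 P388 leukaemia: DBA/2 mice inoculated with 10^6 cells on day 0; treatment began day 1 at the stated route and schedule. Drug was dissolved in 0.15 M NaCl saline. The read-out was median survival time (MST, days), with toxicity taken as survivors on day 5. T/C% = treated MST/control MST × 100; ≥125% is considered significant.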

P388 [3] = assay: MST of treated animal over control when administered at a dose of 15 mg/kg perorally on Q01Dx07 treatment schedule; type: functional, Mus musculus; details: route oral; summary of the method: as §1
L1210 [4] = assay: MST of treated animal over control when administered at a dose of 20 mg/kg intraperitoneally on Q01Dx01 treatment schedule in L1210 cell lines; type: functional, Mus musculus; details: route intraperitoneal
Summary of the method: (§2)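 L1210 leukaemia: DBA/2 mice inoculated ip with 10^5 cells on day 0, with ip drug in 0.15 M NaCl saline on the stated schedule. The read-out was median survival time in days, with toxicity taken as survivors on day 5. T/C% = treated MST/control MST × 100; >125% is considered significant.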

B16 = assay: MST of treated animal over control when administered at a dose of 10 mg/kg intraperitoneally on Q01Dx01 treatment schedule in B16 melanocarcinoma cell lines; type: functional, Mus musculus; details: route intraperitoneal
Summary of the method: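 B16 melanocarcinoma: C57Bl/6 mice implanted sc with cell suspension on day 0; single ip dose in 0.15 M NaCl saline given on day 1. Median survival time was recorded in days, with toxicity taken as survivors on day 5. T/C% = treated MST/control MST × 100; >125% is considered significant.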

P388 [5] = assay: Median survival time of P388 lymphocytic leukemia cell line after a dose of 10 mg/kg administered intraperitoneally on Q01Dx01 treatment schedule; type: functional, Mus musculus; details: route intraperitoneal; summary of the method: as §1
P388 [6] = assay: MST of treated animal over control when administered at a dose of 15 mg/kg intravenously on Q01Dx01 treatment schedule; type: functional, Mus musculus; details: route intravenous; summary of the method: as §1
P388 [7] = assay: MST of treated animal over control when administered at a dose of 5 mg/kg intraperitoneally on Q01Dx09 treatment schedule; type: functional, Mus musculus; details: route intraperitoneal; summary of the method: as §1
L1210 [8] = assay: Median survival time of L1210 cell line after a dose of 5 mg/kg administered intraperitoneally on Q01Dx09 treatment schedule; type: functional, Mus musculus; details: route intraperitoneal; summary of the method: as §2
P388 [9] = assay: MST of treated animal over control when administered at a dose of 20 mg/kg intraperitoneally on Q01Dx01 treatment schedule; type: functional, Mus musculus; details: route intraperitoneal; summary of the method: as §1
P388 [10] = assay: Number of survivors of P388 lymphocytic leukemia cell line on day 5/ number of treated mice at a dose of 1 i.p. injection of 20 mg/kg on Q01Dx01 treatment schedule; 10/10; type: functional, Mus musculus; details: route intraperitoneal
L1210 [11] = assay: Number of survivors of L1210 cell line on day 5/ number of treated mice at a dose of 1 i.p. injection of 10 mg/kg on Q01Dx01 treatment schedule; 10/10; type: functional, Mus musculus; details: route intraperitoneal
L1210 [12] = assay: Number of survivors of L1210 cell line on day 5/ number of treated mice at a dose of 9ip injection of 2.5 mg/kg on Q01Dx09 treatment schedule; 10/10; type: functional, Mus musculus
P388 [13] = assay: MST of treated animal over control when administered at a dose of 10 mg/kg intraperitoneally on Q01Dx05 treatment schedule; type: functional, Mus musculus; details: route intraperitoneal; summary of the method: as §1
L1210 [14] = assay: Number of survivors of L1210 cell line on day 5/ number of treated mice at a dose of 9ip injection of 5 mg/kg on Q01Dx09 treatment schedule; 10/10; type: functional, Mus musculus
P388 [15] = assay: Number of survivors of P388 lymphocytic leukemia cell line on day 5/ number of treated mice at a dose of 1 i.v. injection of 15 mg/kg on Q01Dx01 treatment schedule; 10/10; type: functional, Mus musculus; details: route intravenous
P388 [16] = assay: Number of survivors of P388 lymphocytic leukemia cell line on day 5/ number of treated mice at a dose of 7po injection of 15 mg/kg on Q01Dx07 treatment schedule; 10/10; type: functional, Mus musculus
L1210 [17] = assay: MST of treated animal over control when administered at a dose of 5 mg/kg intraperitoneally on Q01Dx09 treatment schedule in L1210 cell lines; type: functional, Mus musculus; details: route intraperitoneal; summary of the method: as §2
P388 [18] = assay: Median survival time of P388 lymphocytic leukemia cell line after a dose of 5 mg/kg administered intravenously on Q01Dx01 treatment schedule; type: functional, Mus musculus; details: route intravenous; summary of the method: as §1
P388 [19] = assay: Number of survivors of P388 lymphocytic leukemia cell line on day 5/ number of treated mice at a dose of 7po injection of 10 mg/kg on Q01Dx07 treatment schedule; 10/10; type: functional, Mus musculus
P388 [20] = assay: Median survival time of P388 lymphocytic leukemia cell line after a dose of 20 mg/kg administered perorally on Q01Dx07 treatment schedule; type: functional, Mus musculus; details: route oral; summary of the method: as §1
Salmonella typhimurium [21] = assay: Mutagenesis test was performed at 20 uM concentration in Salmonella Typhimurium TA 98; type: functional, Salmonella enterica subsp. enterica serovar Typhimurium
Summary of the method: (§3)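 Salmonella typhimurium his auxotrophs TA98 and TA100 were tested by liquid suspension without metabolic activation. Overnight Oxoid nutrient broth cultures were subcultured, grown 2 h, then exposed to drug for 5 h. Cells were washed, resuspended to A650 2.50, and plated in top agar (0.6% agar, 0.6% NaCl). His+ revertants per plate were counted after 48 h at 37 °C; values are means of three assays.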

L1210 [22] = assay: MST of treated animal over control when administered at a dose of 10 mg/kg intraperitoneally on Q01Dx01 treatment schedule in L1210 cell lines; type: functional, Mus musculus; details: route intraperitoneal; summary of the method: as §2
Salmonella typhimurium [23] = assay: Mutagenesis test was performed at 20 uM concentration in Salmonella Typhimurium TA 100; type: functional, Salmonella enterica subsp. enterica serovar Typhimurium; summary of the method: as §3
Salmonella typhimurium [24] = assay: Mutagenesis test was performed at 0.3 uM concentration in Salmonella Typhimurium TA 98; type: functional, Salmonella enterica subsp. enterica serovar Typhimurium; summary of the method: as §3
P388 [25] = assay: Number of survivors of P388 lymphocytic leukemia cell line on day 5/ number of treated mice at a dose of 9 ip injection of 5 mg/kg on Q01Dx09 treatment schedule; 10/10; type: functional, Mus musculus; details: route intraperitoneal
Sarcoma-180 = assay: Median survival time of sarcoma 180 cell line after a dose of 10 mg/kg administered intraperitoneally on Q01Dx01 treatment schedule; type: functional, Mus musculus; details: route intraperitoneal
Summary of the method: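 Sarcoma 180 was inoculated ip in Swiss mice (10^6 cells, day 0), and drug was given ip in 0.15 M NaCl saline. Median survival time was recorded in days; antitumor activity was expressed as treated MST over control MST ×100, significant above 125%.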

P388 [26] = assay: Number of survivors of P388 lymphocytic leukemia cell line on day 5/ number of treated mice at a dose of 7po injection of 20 mg/kg on Q01Dx07 treatment schedule; 10/10; type: functional, Mus musculus
P388 [27] = assay: Median survival time of P388 lymphocytic leukemia cell line after a dose of 20 mg/kg administered intraperitoneally on Q01Dx01 treatment schedule; type: functional, Mus musculus; details: route intraperitoneal; summary of the method: as §1

For `O=C1C(N2CC2)=C(N2CC2)C(=O)c2ncncc21`, the “Toxicity Survivors” value (P388 [1]) was 5, the MST (P388 [2]) was 10.4 days and the T/C (P388 [3]) was 100%. The T/C (L1210 [4]) was 115%, the T/C (B16) was 91% and the MST (P388 [5]) was 9.5 days. The T/C (P388 [6]) was 139% and 114%, the T/C (P388 [7]) was 148% and the MST (L1210 [8]) was 9.1 days. The T/C (P388 [9]) was 134%, the “Toxicity Survivors” value (P388 [10]) was 10 and the “Toxicity Survivors” value (L1210 [11]) was 10. For the same molecule, the “Toxicity Survivors” value (L1210 [12]) was 10, the T/C (P388 [13]) was 84% and the “Toxicity Survivors” value (L1210 [14]) was 10. The “Toxicity Survivors” value (P388 [15]) was 10, the “Toxicity Survivors” value (P388 [16]) was 10 and the T/C (L1210 [17]) was 109%. For the same molecule, the MST (P388 [18]) was 10.4 days, the “Toxicity Survivors” value (P388 [19]) was 10 and the MST (P388 [20]) was 7.6 days. For the same molecule, the Revertants/plate (Salmonella typhimurium [21]) was 98, the T/C (L1210 [22]) was 114% and the Revertants/plate (Salmonella typhimurium [23]) was 108. The Revertants/plate (Salmonella typhimurium [24]) was 84, the “Toxicity Survivors” value (P388 [25]) was 10 and the MST (Sarcoma-180) was 18.3 days. For the same molecule, the “Toxicity Survivors” value (P388 [26]) was 10 and the MST (P388 [27]) was 9.5 days.
